# Experimental data of several laboratories.
# Each line is one published result; the experiments were not run side by side.
# Target: NUAK family SNF1-like kinase 1 (NUAK1, Homo sapiens, UniProt O60285)
# Read-out: enzyme activity
# Action: inhibitor
# Sequence (O60285 1-661, as in one of the studies): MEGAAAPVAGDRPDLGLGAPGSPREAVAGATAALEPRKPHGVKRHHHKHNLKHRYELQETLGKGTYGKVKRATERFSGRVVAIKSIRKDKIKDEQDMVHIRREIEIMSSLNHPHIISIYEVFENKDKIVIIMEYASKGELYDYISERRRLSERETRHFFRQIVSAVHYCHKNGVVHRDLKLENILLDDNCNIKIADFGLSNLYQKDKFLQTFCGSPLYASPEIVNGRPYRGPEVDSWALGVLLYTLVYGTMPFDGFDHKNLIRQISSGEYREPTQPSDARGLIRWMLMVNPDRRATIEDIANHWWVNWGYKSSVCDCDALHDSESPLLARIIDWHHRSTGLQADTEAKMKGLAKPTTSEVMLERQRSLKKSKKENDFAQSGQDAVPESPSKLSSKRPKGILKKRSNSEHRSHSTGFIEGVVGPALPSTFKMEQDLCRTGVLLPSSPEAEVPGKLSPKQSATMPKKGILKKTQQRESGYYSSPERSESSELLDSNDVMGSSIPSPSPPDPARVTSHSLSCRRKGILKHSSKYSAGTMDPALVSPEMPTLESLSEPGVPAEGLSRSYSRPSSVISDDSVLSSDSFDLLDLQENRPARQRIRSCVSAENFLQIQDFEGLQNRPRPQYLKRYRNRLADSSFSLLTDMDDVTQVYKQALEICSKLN
Compound,method,tested at,remaining activity
Cc1ccc(C(=O)Nc2ccc(CN3CCN(C)CC3)c(C(F)(F)F)c2)cc1C#Cc1cnc2cccnn12,,23.5 nM,85%
O=C(Nc1cnn(-c2csc(C(=O)NC3COC3)c2)c1)Nc1ccccc1Cl,,5 µM,97.9%
CC(C)(C)c1nc2c(s1)c1nc(N)ncc1c1ccc(NS(=O)(=O)c3c(F)cccc3F)c(F)c12,radiometric,1 µM,95%
Cc1nn(CC(F)(F)F)cc1Nc1nccc(NCCCNC(=O)C2CCC2)n1,radiometric,1 µM,86%
COc1cc(Cl)c(C(=O)N[C@@H](CN[C@H]2CC[C@@H](N)CC2)Cc2ccc(C#N)cc2)cc1-c1ccc(CN[C@H](C)c2ccc(C)cc2)o1,,1 µM,92%
O=C(Nc1cccc(Nc2ncc(Br)c(NCCc3cnc[nH]3)n2)c1)N1CCCC1,radiometric,1 µM,1%
CC(C)(O)[C@H]1CC[C@H](Nc2ccc3ncc(-c4cccc(C(F)(F)F)c4)n3n2)CC1,,1 µM,72%
NS(=O)(=O)c1ccc(CNc2nc(Nc3cccc(CN4CCOCC4)c3)ncc2C2CC2)cc1,radiometric,1 µM,83%
Cc1sc(C(=O)NC2COC2)cc1-n1cc(NC(=O)Nc2c(F)cccc2Cl)cn1,,10 µM,96.9%
Oc1cccc(-c2nc(N3CCOCC3)c3oc4ncccc4c3n2)c1,,10 µM,98%
CC(C)(C)c1nc(-c2cccc(NS(=O)(=O)c3c(F)cccc3F)c2F)c(-c2ccnc(N)n2)s1,radiometric,1 µM,101%
Cn1c(=O)n(-c2ccc(C(C)(C)C#N)cc2)c2c3cc(-c4cnc5ccccc5c4)ccc3ncc21,,10 µM,44%
NS(=O)(=O)c1ccc(CNc2nc(Nc3cccc(NC(=O)N4CCCC4)c3)ncc2C2CC2)cc1,radiometric,1 µM,89%
COc1cc(Nc2cnc(C#N)c(O[C@H](C)CN(C)C)n2)ncc1-c1cnn(C)c1,radiometric,10 µM,7%
Cc1cnc(NC2CCOCC2)nc1-n1cnc(C(=O)NC(CN)c2cc(F)cc(Cl)c2)c1 (stereo not drawn),radiometric,1 µM,67%
